Consider 1 compound from ChEMBL document CHEMBL3769399, “Synthesis and cytotoxic activities of some pyrazoline derivatives bearing phenyl pyridazine core as new apoptosis inducers” (Eur J Med Chem, 2016).

As a reminder, the IC50 is the point on the concentration scale where inhibition reaches its midpoint.

Where only a bound is given, the exact number is not on record here.

Series [1] relates to HepG2. The series can be described thus: Induction of necrosis in human HepG2 cells at 10 uM by annexin V-FITC/ethidium homodimer III staining-based flow cytometry relative to control. The format is functional. In a few lines: (§1)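 Treated cells at 2–3×10^5/mL were resuspended in 1X binding buffer and stained with FITC-Annexin V (apoptosis) plus Ethidium Homodimer III (necrosis) for 15 min at room temperature in the dark. Buffer was added and FACS was read within 1 h. Percent induction is the compound's apoptotic or necrotic fraction minus that of untreated negative control.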

A short description of series [2]: Cytotoxicity against HEK293 cells assessed as cell viability at 300 uM after 24 hrs by MTT assay. The format is cell-based. The settings on record: human, read-out: Activity. In a few lines: (§2)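 Human embryonic kidney 293 cells, as normal-cell counterpart, treated at four levels (10, 100, 200, 300). Percentage of viable cells reported with SE at each level, and IC50 estimated.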
(Tetrazolium assays rely on reduction of a dye to a coloured formazan, in cell work by metabolically active cells.)

Series [3] relates to MCF7. The series can be described thus: Antiproliferative activity against human MCF7 cells assessed as cell viability after 24 hrs by MTT assay. The format is functional, cell-based. The settings on record: MCF7, 24 h. In a few lines:
(§3)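 Monolayers in DMEM (A549) or RPMI (MCF-7) with 10% fetal calf serum, penicillin and streptomycin at 37 °C and 5% CO2. Seeded overnight at 10^3 cells/well, then dosed at 0–100 from a serum-free stock in 1% DMSO diluted in complete medium. After 24 h, viability was read by WST-1 premix at 450 nm and blank-corrected against untreated cells. IC50 given as mean with standard error.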

Series [4] can be described thus: Antiproliferative activity against human Caco2 cells assessed as cell viability after 24 hrs by MTT assay. Type of series: functional, cell-based. The settings on record: Caco-2, 24 h. The essentials:
(§4)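 CaCo-2 kept in RPMI with 10% fetal calf serum and antibiotics at 37 °C, 5% CO2. Cells were seeded at 10^3 per well overnight, then treated 24 h at 0, 5, 10, 50 and 100, diluted from a stock containing 1% DMSO. Viability came from WST-1 read at 450 nm, blank-subtracted and normalised to untreated cells.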

In series [5] the test system is HepG2. The series is described as follows: Antiproliferative activity against human HepG2 cells assessed as cell viability after 24 hrs by MTT assay. The format is functional, cell-based. Conditions: HepG2, 24 h. The essentials:
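HepG2 grown as monolayer in DMEM plus 10% fetal calf serum and penicillin/streptomycin at 37 °C, 5% CO2. Plated overnight at 10^3 cells/well and exposed 24 h to five levels (0–100) diluted in complete medium from a 1% DMSO stock. WST-1 absorbance at 450 nm gave blank-corrected % viability versus untreated control, from which IC50 was derived.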

Series [6] can be described thus: Cytotoxicity against HEK293 cells assessed as cell viability at 10 uM after 24 hrs by MTT assay. Type of series: cell-based. Conditions: human, read-out: Activity. In a few lines:
as §2

Series [7] can be described thus: Cytotoxicity against HEK293 cells assessed as cell viability at 100 uM after 24 hrs by MTT assay. The settings on record: human, read-out: Activity. Type of series: cell-based. The essentials: as §2
Series [8] has as its system MCF7. The series is described as follows: Induction of apoptosis in human MCF7 cells at 10 uM by annexin V-FITC/ethidium homodimer III staining-based flow cytometry relative to control. The format is functional. In a few lines: as §1
Series [9] deals with Caco-2. The series is described as follows: Induction of necrosis in human Caco2 cells at 10 uM by annexin V-FITC/ethidium homodimer III staining-based flow cytometry relative to control. The format is functional. The essentials: as §1
For orientation: In flow cytometry, cells or beads pass a laser one at a time.

A short description of series [10]: Cytotoxicity against HEK293 cells assessed as cell viability at 200 uM after 24 hrs by MTT assay. The format is cell-based. The settings on record: human, read-out: Activity. In a few lines:
as §2

The test system of series [11] is MCF7. The series is described as follows: Induction of apoptosis in human MCF7 cells assessed as increase in caspase 3 activation at IC50 using Ac-Asp-Glu-Val-Asp-pNA as substrate after 24 hrs by colorimetric assay relative to control. The format is functional. In a few lines:
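MCF-7 cells were grown in RPMI with 10% fetal calf serum, penicillin and streptomycin at 37 °C under 5% CO2, then seeded at 5 × 10^5 cells/well and treated for 24 h. After the medium was removed, cells were lysed with lysis buffer and shaken for 10 min. Lysate was added to caspase-3 reaction buffer containing diluted substrate. The increase in A405 was read over 30 min and expressed relative to untreated controls.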

In series [12] the test system is Caco-2. The series can be described thus: Induction of apoptosis in human Caco2 cells at 10 uM by annexin V-FITC/ethidium homodimer III staining-based flow cytometry relative to control. The format is functional. In a few lines: as §1
The subject of series [13] is MCF7. The series can be described thus: Induction of necrosis in human MCF7 cells at 10 uM by annexin V-FITC/ethidium homodimer III staining-based flow cytometry relative to control. The format is functional. In a few lines: as §1
For series [14], the system named is HepG2. The series can be described thus: Induction of apoptosis in human HepG2 cells at 10 uM by annexin V-FITC/ethidium homodimer III staining-based flow cytometry relative to control. Type of series: functional. In a few lines:
as §1

Series [15] can be described thus: Antiproliferative activity against human Caco2 cells assessed as cell viability at 10 uM after 24 hrs by MTT assay. Type of series: functional. The settings on record: Caco-2, 24 h, read-out: Activity. The essentials:
as §4

The next series concerns HEK293. The series can be described thus: Cytotoxicity against HEK293 cells assessed as cell viability after 24 hrs by MTT assay. The format is cell-based. Conditions: Homo sapiens, HEK293, 24 h. In a few lines:
as §2

The test system of the next series is A549. The series can be described thus: Antiproliferative activity against human A549 cells assessed as cell viability after 24 hrs by MTT assay. Type of series: functional, cell-based. Conditions: A549, 24 h. In a few lines:
as §3

For `FC(F)(F)c1ccc(C2CC(c3ccc(Cl)cc3)=NN2c2ccc(-c3ccccc3)nn2)cc1` (configuration not stated), the Activity with HepG2 [1] came out at 4.97%; in the series with MCF7 [8], 27.2%; in the series with Caco-2 [9], 1.87%; in the series on Caco-2 [12], 13.4%; with MCF7 [13], 1.26%; with HepG2 [14], 24.8%. Moreover, the viability at 24 h, 300 µM in series [2] stood at 79.1%. Further, the 50% inhibitory concentration (IC50) is 1.67 µM in the series with MCF7 [3]; 10 µM in series [4]; 8.33 µM in the series on HepG2 [5]; above 300 µM with HEK293; above 100 µM in the series with A549. For the same compound, the viability at 24 h, 10 µM in series [6] was determined as 92.7%. The viability at 24 h, 100 µM in series [7] is 87.7%. Further, the viability at 24 h, 200 µM in series [10] was 84.6%. In the series on MCF7 [11], the “fold change (FC)” value stood at 5. Moreover, the viability at 10 µM in series [15] came out at 50%.
